≈ marks a conversion by molar mass, not a printed value. Calls of active or inactive are those of the source. The rule behind the calls is not given here.
Experiments:
[1] = Thermodynamic solubility of the compound in phosphate buffer at pH 6.8 after overnight incubation by shake flask method; assay type: physicochemical; conditions: read-out: Therm_solubility
Procedure, shortened: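 Shake-flask method: solid added to pH 6.8 phosphate buffer at nominal 2 mg/mL, sonicated 10 min, shaken overnight 800 rpm at room temperature; phases separated by centrifugation 5000 rpm 20 min before supernatant quantitation.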

[2] = molecular target: Dual specificity protein kinase CLK2 (Homo sapiens, UniProt P49760); assay: Inhibition of CLK2 (unknown origin) assessed as residual activity at 1 uM relative to control
Procedure, shortened: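 Single-concentration screen at 1 μmol/L against a panel of 208 kinases, run as a commercial service; activity expressed relative to control.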

PC-3 = assay: Cytotoxicity against human PC3 cells assessed as reduction in cell viability incubated for 72 hrs by MTT assay; assay type: functional, cell-based; conditions: PC-3, 72 h
Procedure, shortened: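 About 5 × 10³ cells/well, seeded overnight at 37 °C, 5% CO₂, in DMEM or RPMI-1640 with 10% FBS and antibiotics. DMSO-dissolved compounds diluted in medium, exposure 72 h.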

[3] = molecular target: T1, Aldehyde dehydrogenase 1A1 (Homo sapiens) (UniProt P00352); assay: Inhibition of ALDH1A1 in human HCT116 cells assessed as reduction in mRNA transcriptional level at 20 uM after 24 hrs by RT-qPCR analysis; assay type: cell-based; conditions: HCT-116
T1 sequence (whole entry): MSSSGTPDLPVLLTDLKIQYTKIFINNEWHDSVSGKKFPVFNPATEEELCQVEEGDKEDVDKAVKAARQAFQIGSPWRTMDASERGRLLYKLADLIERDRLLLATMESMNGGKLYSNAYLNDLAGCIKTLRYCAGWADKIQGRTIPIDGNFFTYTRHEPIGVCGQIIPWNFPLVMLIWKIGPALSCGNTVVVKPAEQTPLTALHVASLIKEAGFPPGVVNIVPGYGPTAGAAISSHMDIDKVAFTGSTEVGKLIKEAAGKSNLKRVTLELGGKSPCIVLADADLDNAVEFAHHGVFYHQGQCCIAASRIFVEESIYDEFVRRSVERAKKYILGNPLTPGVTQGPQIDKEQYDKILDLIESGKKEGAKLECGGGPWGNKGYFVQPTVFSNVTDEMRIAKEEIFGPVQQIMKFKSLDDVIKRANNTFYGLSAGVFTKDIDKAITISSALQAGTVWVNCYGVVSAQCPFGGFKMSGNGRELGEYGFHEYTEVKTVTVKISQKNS
Procedure, shortened: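 HCT-116 cells treated 24 h; total RNA by TRIZOL, one-step RT-qPCR: 55 °C 10 min, 95 °C 1 min, then 39 cycles of 95 °C 10 s and 60 °C 30 s, with melting-curve and no-template controls. β-Actin as internal standard; relative expression by 2^−ΔΔCt, mean ± SD (n = 3).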

HCT-116 [4] = assay: Inhibition of cell stemness in human HCT116 cells assessed as reduction in OCT4 mRNA transcription levels at 20 uM after 24 hrs by RT-qPCR analysis; assay type: functional, cell-based
Procedure, shortened: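 Sorted ALDH⁺ HCT-116 cells treated 24 h; TRIZOL RNA, one-step RT-qPCR (RT 10 min 55 °C; 95 °C 1 min; 39 cycles 95 °C 10 s/60 °C 30 s) with melting-curve check; β-actin reference; fold change by 2^−ΔΔCt; t test, mean ± SD, n = 3.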

HCT-116 [5] = assay: Inhibition of cell stemness in human HCT116 cells assessed as reduction in size of tumor spheres at 5 uM after 10 days by microscopic analysis; assay type: functional, cell-based; conditions: time 10.0 day
Procedure, shortened: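 Sorted ALDH⁺ HCT-116 cells, 800/well, in serum-free DMEM with B27 (1:50), EGF 20 ng/mL, β-FGF 10 ng/mL; co-incubated with compound (5 μM) or DMSO vehicle for 10 days; sphere number, diameter and morphology scored from microscopy images; mean ± SD, n = 3.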

HCT-116 [6] = assay: Effect on Wnt/beta-Catenin signaling in human HCT116 cells assessed as upregulation of DKK1 protein level after 24 hrs by Western blotting analysis; assay type: functional, cell-based; conditions: dose 5-20 µM
Procedure, shortened: (§1)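 HCT-116 cells at 2 × 10⁵ cells/mL in DMEM/10% FBS, grown 12 h at 37 °C, then treated 24 h (vehicle DMSO). Lysates quantified by BCA, run on 10% SDS-PAGE, PVDF transfer, blocked in 5% milk/TBST, primary antibodies 4 °C overnight, HRP secondary 2 h, chemiluminescent detection; normalized to β-actin, n = 3.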

HCT-116 [7] = assay: Induction of apoptosis in human HCT116 cells assessed as early apoptotic cells at 5 uM after 24 hrs by annexin V-FITC/propidium iodide staining based flow cytometry (reference value: 1%); assay type: functional
HCT-116 [8] = assay: Induction of apoptosis in human HCT116 cells assessed as viable cells at 20 uM after 24 hrs by annexin V-FITC/propidium iodide staining based flow cytometry (reference value: 88.3%); assay type: functional; conditions: read-out: Activity
HCT-116 [9] = assay: Induction of apoptosis in human HCT116 cells assessed as down regulation of pro-caspase 9 level at 20 uM incubated for 24 hrs by Western blot analysis; assay type: functional, cell-based; procedure, shortened: as §1
HCT-116 [10] = assay: Induction of apoptosis in human HCT116 cells assessed as down regulation of pro-caspase 3 level at 20 uM incubated for 24 hrs by Western blot analysis; assay type: functional, cell-based; procedure, shortened: as §1
HCT-116 [11] = assay: Induction of apoptosis in human HCT116 cells assessed as down regulation of total PARP at 20 uM incubated for 24 hrs by Western blot analysis; assay type: functional, cell-based; procedure, shortened: as §1
HCT-116 [12] = assay: Induction of apoptosis in human HCT116 cells assessed as upregulation of cleaved caspase 3 level at 20 uM incubated for 24 hrs by Western blot analysis; assay type: functional, cell-based; procedure, shortened: as §1
[13] = AUC(0 to t) in Sprague-Dawley rat at 25 mg/kg, po measured up to 48 hrs by LC-MS/MS analysis; assay type: ADME, organism-based; design: route oral, dose 25 mg/kg, time <=48; conditions: in vivo
Procedure, shortened: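 Overnight-fasted male SD rats (about 250−270 g), three per group, single oral 25 mg/kg; test compound suspended in 5% CMC-Na, control as sodium salt in phosphate buffer. Blood sampled 0.25–48 h, plasma by centrifugation, stored −40 °C, quantified by LC−MS/MS against plasma standard curve (3–3000 ng/mL) with internal standard; model-fitted PK parameters.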

HCT-116 [14] = assay: Antitumor activity against human HCT116 cells xenografted in BALB/c athymic nude mouse assessed as tumor growth inhibition at 90 mg/kg, po administered twice daily for 4 weeks and measured every 3 days; assay type: functional; conditions: HCT-116, po, 672 h, read-out: TGI
Procedure, shortened: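 Male BALB/c athymic nude mice, 5 weeks old, 16−18 g, given 0.2 mL of 5 × 10⁷ cells/mL HCT-116 in right armpit. At about 100 mm³, randomized to groups of five; intragastric dosing twice daily for 4 weeks. Tumor volume and body weight every 3 days; tumors weighed after sacrifice; organs HE-stained.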

[15] = Toxicity in BALB/c mouse xenografted with human HCT116 cells assessed as effect on heart tissue at 60 to 90 mg/kg, po administered twice daily for 4 weeks and measured every 3 days by HE staining based assay; assay type: organism-based, HCT-116; conditions: in vivo, 672 h, dose 60-90 mg/kg
Procedure, shortened: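 Male 5-week BALB/c nude mice (16−18 g), 0.2 mL of 5 × 10⁷ cells/mL HCT-116 injected into right armpit; at ~100 mm³ randomized, 5/group; intragastric 60 or 90 mg/kg twice daily for 4 weeks; tumor volume and body weight every 3 days; after sacrifice heart, liver, spleen, lung, kidney HE-stained.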

Chain of Dual specificity protein kinase CLK2 (P49760 whole entry, looked up): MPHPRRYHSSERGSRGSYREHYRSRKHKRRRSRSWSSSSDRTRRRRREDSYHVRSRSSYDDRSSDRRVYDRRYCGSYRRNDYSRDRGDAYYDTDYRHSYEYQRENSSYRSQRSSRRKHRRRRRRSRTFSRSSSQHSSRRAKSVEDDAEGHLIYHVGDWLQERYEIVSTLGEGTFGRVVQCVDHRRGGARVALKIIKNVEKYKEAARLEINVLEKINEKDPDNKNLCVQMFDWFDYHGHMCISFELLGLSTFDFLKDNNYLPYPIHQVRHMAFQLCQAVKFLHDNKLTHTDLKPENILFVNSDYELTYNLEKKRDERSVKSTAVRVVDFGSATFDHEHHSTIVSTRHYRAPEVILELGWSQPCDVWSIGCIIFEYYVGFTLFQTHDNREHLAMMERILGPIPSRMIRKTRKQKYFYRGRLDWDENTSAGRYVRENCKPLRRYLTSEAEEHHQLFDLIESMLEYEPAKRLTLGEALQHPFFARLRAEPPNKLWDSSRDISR

solubility thermodynamic [1]: 0.89 µg/mL (≈ 2.27 µM)
Activity [2]: 22.1%
inhibition [3]: Active
AUC(0-t) at 48 h [13]: 40500 ng·h/mL
SMILES: O=C(NCCO)c1ccc2c(c1)nc(Nc1cccc(Cl)c1)c1ccncc12
IC50 (PC-3): 4.53 µM
inhibition (HCT-116 [4]): Active
inhibition (HCT-116 [5]): Active
Activity (HCT-116 [6]): Dose-Dependent Effect
Activity (HCT-116 [7]): 18%
viability at 20 µM (HCT-116 [8]): 36%
Activity (HCT-116 [9]): Active
Activity (HCT-116 [10]): Active
Activity (HCT-116 [11]): Active
Activity (HCT-116 [12]): Active
inhibition in vivo at 90 mg/kg (HCT-116 [14]): 69%
Activity [15]: Non-Toxic
